Experimental data of several laboratories.
Each line is one published result; the experiments were not run side by side.
DRD3: D(3) dopamine receptor (DRD3, Homo sapiens, UniProt P35462)
SLC6A3: Sodium-dependent dopamine transporter (SLC6A3, Homo sapiens, UniProt Q01959)
PDE10A: cAMP and cAMP-inhibited cGMP 3',5'-cyclic phosphodiesterase 10A (PDE10A, Homo sapiens, UniProt Q9Y233)

SMILES | target | assay | test system | conditions | quantity | value
Cc1[nH]c(C)c(S(=O)(=O)Nc2ccc(C(F)(F)F)c(Cl)c2)c1C(=O)N1CC(F)(F)C(F)(F)C1 | DRD3 | β-arrestin recruitment, agonist |  | 90 min | Emax | 100%
CCOC(=O)[C@@]12C[C@@H]1[C@@H](n1ccc3c(NCCCCc4ccccc4)nc(C#Cc4ccccc4)nc31)[C@H](O)[C@@H]2O | SLC6A3 | ligand displacement, radioligand |  | 10 µM | inhibition | 66%
c1ccc(-c2cccc(Cc3ccnc4ccccc34)c2)cc1 | PDE10A | enzyme activity, inhibitor, FP |  | 0.1 µM | inhibition | 0%
COc1ccc2oc(-c3ccc4nc(N)oc4c3)c/c(=N\c3ccccc3NC(=O)CCN)c2c1 | Activated CDC42 kinase 1 (TNK2, Homo sapiens, UniProt Q07912) | binding |  | 1 µM | remaining binding | 100%
CCOC(=O)[C@@]12C[C@@H]1[C@@H](n1cnc3c(NCCCCCc4ccccc4)nc(C#Cc4ccc(Cl)s4)nc31)[C@H](O)[C@@H]2O | SLC6A3 | transporter uptake, inhibitor, radiometric | HEK293 | 10 µM | inhibition | < 5%
COc1ccc2c(Cc3ccc(OC)c(OC)c3)ccnc2c1 | PDE10A | enzyme activity, inhibitor, FP |  | 0.1 µM | inhibition | 33%
Cc1[nH]c(C)c(S(=O)(=O)Nc2ccc([N+](=O)[O-])c(Cl)c2)c1C(=O)N1CCC(F)(F)C1 | DRD3 | β-arrestin recruitment, agonist |  | 90 min | Emax | 101%
COc1ccc2nccc(Cc3cccc(-c4ccc(CO)cc4)c3)c2c1 | PDE10A | enzyme activity, inhibitor, FP |  | 0.1 µM | inhibition | 0%
OC[C@@]12C[C@@H]1[C@@H](n1cnc3c(NC(C4CCC4)C4CCC4)nc(C#Cc4ccc(Cl)s4)nc31)[C@H](O)[C@@H]2O | SLC6A3 | ligand displacement, radioligand |  | 10 µM | inhibition | 78%
Cc1[nH]c(C)c(S(=O)(=O)Nc2ccc(Cl)c(Cl)c2Cl)c1C(=O)N1CCC(F)(F)C1 | DRD3 | β-arrestin recruitment, agonist |  | 90 min | Emax | 92%
c1ccc2c(Cc3ccc4cn(C5COC5)nc4c3)nccc2c1 | PDE10A | enzyme activity, inhibitor, FP |  | 0.1 µM | inhibition | 0%
Cc1[nH]c(C)c(S(=O)(=O)Nc2cc(Cl)cc(C(F)(F)F)c2)c1C(=O)N1CCC(F)(F)C1 | DRD3 | β-arrestin recruitment, agonist |  | 90 min | Emax | 101%
COc1cc2ncnc(C(=O)c3cccc4ccccc34)c2cc1OC | PDE10A | enzyme activity, inhibitor, FP |  | 0.1 µM | inhibition | 52%
Cc1[nH]c(C)c(S(=O)(=O)Nc2ccc(C(=O)C(F)(F)F)c(Cl)c2)c1C(=O)N1CCC(F)(F)C1 | DRD3 | β-arrestin recruitment, agonist |  | 90 min | Emax | 96%
N#C[C@@]12C[C@@H]1[C@@H](n1cnc3c(Nc4ccc(Cl)c(Cl)c4)nc(I)nc31)[C@H](O)[C@@H]2O | SLC6A3 | ligand displacement, radioligand |  | 10 µM | inhibition | -9%
CCCCC(=O)Nc1ccc(-c2ccc3ncn(CCC)c(=O)c3c2)cn1 | Dual specificity protein kinase CLK4 (CLK4, Homo sapiens, UniProt Q9HAZ1) | binding, competition with immobilised ligand |  | 0.5 µM | remaining binding | 86%
CCOC(=O)C12CC1C(n1ccc3c(NCCCc4ccccc4)nc(C#Cc4ccc(Cl)s4)nc31)C(O)C2O (stereo not drawn) | SLC6A3 | ligand displacement, radioligand |  | 10 µM | inhibition | 61%
C1=C/COCc2cc(ccc2OCCN2CCCC2)Nc2nccc(n2)-c2cccc(c2)COC/1 | Serine/threonine-protein kinase D1 (PRKD1, Homo sapiens, UniProt Q15139) | binding |  | 0.1 µM | remaining binding | 100%
COc1ccc2nccc(Cc3cccc(-c4ccc(C(=O)O)cc4)c3)c2c1 | PDE10A | enzyme activity, inhibitor, FP |  | 0.1 µM | inhibition | 11%
CCOC(=O)[C@@]12C[C@@H]1[C@@H](n1cnc3c(NCCCCCCc4ccccc4)nc(I)nc31)[C@H](O)[C@@H]2O | SLC6A3 | ligand displacement, radioligand |  | 10 µM | inhibition | 73%
COc1cc2ncnc(Cc3cccc(Cl)c3)c2cc1OC | PDE10A | enzyme activity, inhibitor, FP |  | 0.1 µM | inhibition | 68%
Cc1[nH]cc(S(=O)(=O)Nc2ccc(C(F)(F)F)c(Cl)c2)c1C(=O)N(C)C | DRD3 | β-arrestin recruitment, agonist |  | 90 min | Emax | 83%
CCOC(=O)[C@@]12C[C@@H]1[C@@H](n1cnc3c(NCCO)nc(I)nc31)[C@H](O)[C@@H]2O | SLC6A3 | ligand displacement, radioligand |  | 10 µM | inhibition | 20%
Cc1ccc(NS(=O)(=O)c2c(C)[nH]c(C)c2C(=O)N2CCC2)cc1Cl | DRD3 | β-arrestin recruitment, agonist |  | 90 min | Emax | 96%
COc1cc2ncnc(Cc3cccc(-c4ccncc4)c3)c2cc1OC | PDE10A | enzyme activity, inhibitor, FP |  | 0.1 µM | inhibition | 57%
Cc1ccc(NS(=O)(=O)c2c(C)[nH]c(C)c2C(=O)N2CCC(F)(F)C2)cc1Cl | DRD3 | β-arrestin recruitment, agonist |  | 90 min | Emax | 95%
N#CC[C@@]12C[C@@H]1[C@@H](n1cnc3c(NCCCCCc4ccccc4)nc(I)nc31)[C@H](O)[C@@H]2O | SLC6A3 | ligand displacement, radioligand |  | 10 µM | inhibition | 23%
